The source of these data is paper PMC4347663 (Journal of medicinal chemistry, 2013).

Where a name gives a salt, the structure may show the parent alone.

One series has as its target T1, REV-ERBα (Homo sapiens, UniProt P20393).
T1 sequence (P20393 1-614): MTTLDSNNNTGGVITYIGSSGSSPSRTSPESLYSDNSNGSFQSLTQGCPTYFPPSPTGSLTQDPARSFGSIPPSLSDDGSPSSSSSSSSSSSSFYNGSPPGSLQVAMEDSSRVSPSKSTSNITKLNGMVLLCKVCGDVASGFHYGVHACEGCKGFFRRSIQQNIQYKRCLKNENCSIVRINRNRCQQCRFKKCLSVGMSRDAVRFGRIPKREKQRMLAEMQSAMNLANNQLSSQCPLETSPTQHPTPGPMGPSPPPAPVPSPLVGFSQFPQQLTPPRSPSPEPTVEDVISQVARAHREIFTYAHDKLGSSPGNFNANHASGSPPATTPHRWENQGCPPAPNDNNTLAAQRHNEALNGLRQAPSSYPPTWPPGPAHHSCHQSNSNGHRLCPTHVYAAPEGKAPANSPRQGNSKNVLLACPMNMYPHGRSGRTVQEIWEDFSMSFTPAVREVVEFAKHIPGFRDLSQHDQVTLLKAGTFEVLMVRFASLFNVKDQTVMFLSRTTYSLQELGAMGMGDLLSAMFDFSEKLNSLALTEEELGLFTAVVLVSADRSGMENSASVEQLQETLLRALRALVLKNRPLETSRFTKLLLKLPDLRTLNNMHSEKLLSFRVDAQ
Description: REV-ERBα NCOR FRET assay. Format: biochemical. The note with it: purified REV-ERBα protein, in vitro.

Series [1] relates to BMAL1 expression (Bmal-promoter luciferase) in U2OS cells. In words: BMAL reporter gene assay in synchronized U2OS cells. The note with it: for BMAL1 Phase Delay: delay of peak of second cycle, 20 μM treated cells relative to DMSO treated cells; for inhibition at 20 µM: Homo sapiens, U2OS, 40 h, read-out: BMAL1 Supp. The class given is cell-based, human. For orientation: A reporter such as luciferase makes a cellular process visible.

For the next series, the system named is IL-6. Description: LPS-stimulated IL-6 expression in THP-1 cells. The class given is cell-based, human. The note with it: six hours; for IL-6 transcript expression: 10 μM compound, LPS 10 μg/mL; for IL-6 secretion / expression: 1 μM compound, LPS 10 mcg/mL. The method in brief: (§1)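 THP-1 cells kept at 3×105 to 8×10^5 cells/mL in RPMI1640 with 10% FBS. Cells were stimulated with LPS 10 μg/mL alongside DMSO or test compound at 10 μM, or at 1 μM in triplicate. After 6 h, cells were lysed and RNA was analysed by RT-qPCR with TATA box binding protein as housekeeping gene. Groups were compared by one-way ANOVA with Dunnett's post-hoc test.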

A further series deals with ABCA1. Description: ABCA1 expression in THP-1 cells. The class given is cell-based, human. The following applies: six hours; for ABCA1 transcript expression: 10 μM compound, LPS 10 μg/mL; for ABCA1 levels: 1 μM compound, LPS 10 mcg/mL. The method in brief: as §1
For the next series, the target named is T2, LXRα (Homo sapiens, UniProt Q13133).
T2 sequence (Q13133 1-447): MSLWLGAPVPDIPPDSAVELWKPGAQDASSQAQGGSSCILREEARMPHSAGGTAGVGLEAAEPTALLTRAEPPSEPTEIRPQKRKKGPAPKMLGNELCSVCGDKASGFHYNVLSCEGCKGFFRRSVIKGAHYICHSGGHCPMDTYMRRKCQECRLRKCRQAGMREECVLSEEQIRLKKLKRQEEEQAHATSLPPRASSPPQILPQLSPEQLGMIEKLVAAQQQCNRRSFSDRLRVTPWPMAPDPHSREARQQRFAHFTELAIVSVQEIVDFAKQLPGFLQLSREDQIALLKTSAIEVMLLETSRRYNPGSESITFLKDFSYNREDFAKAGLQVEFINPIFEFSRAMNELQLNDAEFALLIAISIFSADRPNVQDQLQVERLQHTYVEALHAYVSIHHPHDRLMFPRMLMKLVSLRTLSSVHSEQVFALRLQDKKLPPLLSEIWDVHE
Description: LXRα radio ligand displacement binding. The following applies: for LXRα Fold Sel.: selectivity for REV-ERBα over LXRα.

Series [2] in a line: IV and oral DMPK cassette dose experiment. Format: in vivo, C57Bl/6 mice. The following applies: for AUC(0-t) / Vd / clearance / half-life / Cmax / Tmax / bioavailability: male, C57Bl/6, mouse, plasma, 1 mg/kg; for bioavailability: F.

On to `CC(C)(C)OC(=O)CN(Cc1ccc(Cl)cc1)Cc1ccc([N+](=O)[O-])s1` [Compound 1, reference compound], for which the “recruitment of NCOR peptide fragment to REV-ERBα (in words)” value (“recruitment of NCOR peptide fragment” for short) at REV-ERBα is listed as “induced recruitment of co-factor NCOR peptide fragment”. In series [1], the “BMAL1 Phase Delay” value stood at 0 h. The IL-6 transcript expression result in the series on IL-6 was “significantly repressed IL-6”. In addition, the ABCA1 transcript expression entry in the series on ABCA1 is reported as “increased ABCA1 transcript expression”.

Consider `CCCCCNC(=O)N1CCC(CN(Cc2ccc(Cl)cc2)Cc2ccc([N+](=O)[O-])s2)C1` (stereo not drawn) [Compound 2, reference compound], for which the “recruitment of NCOR peptide fragment” value on REV-ERBα was “neither compounds 2 or 3 increased recruitment of the NCOR peptide fragment”. For the same compound, the IC50 on LXRα was determined as 6.3 µM. The inhibition at 20 µM in series [1] came to 20%. Moreover, the IL-6 transcript expression result with IL-6 was “significantly repressed IL-6”. Besides, the ABCA1 transcript expression entry with ABCA1 is “increased ABCA1 transcript expression”.

As to `CCOC(=O)N1CCC(CN(Cc2ccc(Cl)cc2)Cc2ccc([N+](=O)[O-])s2)C1` (stereo not drawn) [Compound 3, reference compound], the “recruitment of NCOR peptide fragment” value at REV-ERBα is “neither compounds 2 or 3 increased recruitment of the NCOR peptide fragment”. For the same compound, the inhibition at 20 µM in series [1] is 14%. In series [2] (iv), this compound showed an AUC(0-t) of 365 ng·h/mL, a Vd of 1.6 L/kg, a clearance of 45 mL/min/kg and a half-life of 33 min. Besides, in series [2] (po), the AUC(0-t) worked out at 7.93 ng·h/mL, the peak level (Cmax) was 7.41 ng/mL and the Tmax was 30 min. This compound also returned a bioavailability in series [2] (po, 1 mg/Kg cassette, mice) of 2.2%.

Take `Cc1cc(Cl)ccc1CN(Cc1ccc(Cl)cc1)Cc1ccc([N+](=O)[O-])s1` [Compound 4, N-(4-chloro-2-methylbenzyl)-N-(4-chlorobenzyl)-1-(5-nitrothiophen-2-yl)methanamine hydrochloride salt]: at LXRα, the “LXRα Fold Sel.” value was 1,259 fold. For the same compound, the “BMAL1 Phase Delay” value in series [1] stood at 0 h. In addition, in series [1] (synchronized U2OS cells), the “effect on BMAL oscillation curve” value is “suppression and shift of the BMAL oscillation curve in a dose-dependent manner”. The “IL-6 secretion / expression” value with IL-6 was “significant reduction of IL-6 secretion”. Besides, in the series on ABCA1, the ABCA1 levels result is “no measurable effect on ABCA1 levels”. Moreover, in series [2] (Oral, 1 mg/Kg cassette, mice), the F was found to be 23.4%. The same compound gave a half-life in series [2] of 120 min. In series [2] (iv), this compound gave an AUC(0-t) of 2540 ng·h/mL, a Vd of 0.3 L/kg, a clearance of 6.67 mL/min/kg and a half-life of 99 min. Further, in series [2] (po), the AUC(0-t) was 594 ng·h/mL, the Cmax was determined as 180 ng/mL and the Tmax came to 120 min.

As for `O=[N+]([O-])c1ccc(CN(Cc2ccc(Cl)cc2)Cc2ccccc2F)s1` [Compound 6, N-(4-Chlorobenzyl)-N-(2-fluorobenzyl)-1-(5-nitrothiophen-2-yl)methanamine hydrochloride salt], in series [1], the “BMAL1 Phase Delay” value turned out to be 0 h.

For the compound `O=[N+]([O-])c1ccc(CN(Cc2ccc(F)cc2)Cc2cccnc2)s1` [Compound 10, N-(4-Fluorobenzyl)-1-(5-nitrothiophen-2-yl)-N-(pyridin-3-ylmethyl)methanamine hydrochloride salt], at LXRα, the “LXRα Fold Sel.” value is given as over 250 fold. Moreover, in series [1], the “BMAL1 Phase Delay” value was 0 h. In addition, in the series on IL-6, the “IL-6 secretion / expression” value was “significant reduction of IL-6 secretion”. The ABCA1 levels result in the series on ABCA1 is “no measurable effect on ABCA1 levels”. In series [2] (iv), this compound gave an exposure AUC(0-t) of 354 ng·h/mL, a Vd of 1.5 L/kg, a clearance of 46.7 mL/min/kg and a half-life of 44.4 min. For the same compound, in series [2] (po), the AUC(0-t) is 8.39 ng·h/mL, the Cmax came out at 8.98 ng/mL and the Tmax came out at 15 min. For the same compound, the bioavailability in series [2] (po, 1 mg/Kg cassette, mice) is 2.4%.

For the compound `N#Cc1ccc(CN(Cc2ccc(Cl)cc2)Cc2cccnc2)s1` [Compound 16, 5-(((4-Chloro-benzyl)(pyridin-3-ylmethyl)amino)methyl)thiophene-2-carbonitrile hydrochloride salt], the “LXRα Fold Sel.” value at LXRα turned out to be 100 fold. In addition, the “BMAL1 Phase Delay” value in series [1] came out at 0 h. In addition, in the series on IL-6, the “IL-6 secretion / expression” value is listed as “significant reduction of IL-6 secretion”. The ABCA1 levels entry in the series on ABCA1 is “no measurable effect on ABCA1 levels”. In series [2] (iv), this compound gave an AUC(0-t) of 361 ng·h/mL, a Vd of 1.8 L/kg, a clearance of 46.7 mL/min/kg and a half-life of 76.2 min. Moreover, in series [2] (po), the AUC(0-t) was 10.2 ng·h/mL, the concentration peaked (Cmax) at 9.14 ng/mL and the Tmax came to 15 min. The same compound came in with a bioavailability in series [2] (po, 1 mg/Kg cassette, mice) of 3.5%.

In the case of `Clc1ccc(CN(Cc2cccnc2)Cc2nccs2)cc1` [Compound 20, N-(4-Chlorobenzyl)-1-(pyridin-3-yl)-N-(thiazol-2-ylmethyl)methanamine], on REV-ERBα, the “recruitment of NCOR peptide fragment” value was “complete loss of activity”. The “LXRα Fold Sel.” value at LXRα was under 1 fold.

Take `Clc1ccc(CN(Cc2cccnc2)Cc2ncc[nH]2)cc1` [Compound 21, N-((1H-Imidazol-2-yl)methyl)-N-(4-chlorobenzyl)-1-(pyridin-3-yl)methanamine]: the “recruitment of NCOR peptide fragment” value on REV-ERBα is “complete loss of activity”.

As for `N#Cc1ccc(CN(Cc2cccnc2)Cc2ccc(F)c(F)c2)s1` [Compound 23, 5-(((3,4-Difluorobenzyl)(pyridin-3-ylmethyl)amino)methyl)thiophene-2-carbonitrile], the “IL-6 secretion / expression” value in the series on IL-6 is listed as “significant reduction of IL-6 secretion”. Further, the ABCA1 levels entry in the series with ABCA1 was “no measurable effect on ABCA1 levels”. In addition, in series [2] (iv), the AUC(0-t) worked out at 375 ng·h/mL, the Vd worked out at 1.4 L/kg, the clearance was 43.3 mL/min/kg and the half-life is 44.4 min. For the same compound, in series [2] (po), the AUC(0-t) is 9.39 ng·h/mL, the highest level (Cmax) was 9.94 ng/mL and the Tmax came to 15 min. Also, the bioavailability in series [2] (po, 1 mg/Kg cassette, mice) was 3%.

As for `N#Cc1ccc(CN(Cc2cccnc2)Cc2cc(F)ccc2F)s1` [Compound 25, 5-(((2,5-Difluorobenzyl)(pyridin-3-ylmethyl)amino)methyl)thiophene-2-carbonitrile], in series [1], the “BMAL1 Phase Delay” value is 0 h.

On to `N#Cc1ccc(CN(Cc2cccnc2)Cc2ccccc2F)s1` [Compound 26, 5-(((2-Fluorobenzyl)(pyridin-3-ylmethyl)amino)methyl)thiophene-2-carbonitrile], for which the “LXRα Fold Sel.” value on LXRα is under 1 fold. Moreover, in series [1], the “BMAL1 Phase Delay” value stood at 0 h.

`C=CC1=C(C)c2cc3[n-]c(cc4[n-]c(cc5nc(cc1n2)C(C)=C5C=C)c(C)c4CCC(=O)O)c(CCC(=O)O)c3C.[Fe+2]` [heme, reference compound] registered a BMAL-luciferase suppression in series [1] (in-house U2OS reporter assay, single endpoint comparison) of over 50%.

The IC50 is the concentration that inhibits the measured activity by half. What is called AUC(0-t) is the area under the concentration-time curve up to a stated or last time point. A higher AUC(0-t) goes with more exposure. As usually defined, the half-life is how long it takes for the measured level to halve. The low end stands for rapid decline, the high end for slow decline. Usually Cmax stands for the highest concentration seen after dosing. A word on the Tmax: it is the time from dosing to the highest level. In general, bioavailability refers to dose-corrected exposure relative to a reference, in per cent. Read a high bioavailability as good availability.
